Screening data: PubChem BioAssay, several laboratories
Ins promoter up: MIN6 insulin promoter up-regulation | MIN6 insulin promoter-GFP reporter, high-content imaging; hits give high values | z-score at 5 µM | hit rate 0.3% among 190,000 | AID 1625;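 active = z-score above 3 at 5 µM with at least 500 cells counted in the well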
bCat nuc transl: beta-catenin nuclear translocation modulation; HeLa beta-catenin nuclear translocation, immunofluorescence imaging; nuclear translocation activity, % at 5 µM; hit rate 0.3% among 190,000;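 active = nuclear translocation activity above 50% at 5 µM, with a well cell count of 50 or more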;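 also: per-cell ratio of nuclear to cytoplasmic median beta-catenin stain intensity; plate controls were DMSO negative control for no effect and GSK-3 inhibitor IX positive control for full effect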
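Signal – beta-catenin immunofluorescence imaging with DAPI · Test system – human HeLa cell line · Dosing – 5 µM primary single dose, 0.1% DMSO, 0.02–20 µM confirmation series · Measure – % activation, nuclear-to-cytoplasmic median beta-catenin signal ratio per cell · Incubation – 24 h compound exposure at 37°C, 5% CO2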
Autophagy mod: modulators of autophagy; MEF GFP-LC3 puncta imaging; test concentration mostly 10 µM; calls only at 10 µM (by protocol); hit rate 0.98% among 190,000; AID 463193;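 active = percentage of spot-positive cells more than 3 SD above its plate mean, without a fluorescence outlier flag or 80% toxicity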;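 also: spot-positive cell cutoff set from DMSO-treated cells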
MT stabilize HCS: stabilizes microtubules in HeLa cells | HeLa tubulin immunostaining HCS, 24 h; share of cells brighter than vehicle mean+2SD | % tubulin-high responders, % at 10 µM | hit rate 0.83% among 200,000 | AID 2205;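 active = plate Z-score above 3 for both tubulin-high and condensed-nucleus cell shares, with cell loss under 80%, at 10 µM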;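 also: anti alpha tubulin signal scored within the nucleus-defined area of each cell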
An asterisk follows results filed as active; i = inactive; . = no result shown; + = active, no number. In the library only some 1.9% were active in any assay of this set; here they are far more common.

SMILES	Ins promoter up	bCat nuc transl	Autophagy mod	MT stabilize HCS
O=C1CCC(CCC(=O)N2CCCC(C(=O)c3ccc4c5c(cccc35)CC4)C2)=NN1 (stereo not drawn)	1.3	-1	i	4
O=C(Cn1c(=O)c(=O)n(Cc2ccccc2)c2ccc(Cl)cc21)Nc1ccc(F)cc1F	0.83	0	i	26*
CCOC(=O)C1CCCN(CCC(=O)Nc2cccc(F)c2)C1 (stereo not drawn)	0.36	-2	i	3
Cc1c(CN2CCC(CO)(CCOc3ccccc3)CC2)[nH]c2c(Cl)cccc12	-2.2	1	i	29*
Cc1ccccc1NC(=O)N1c2ccccc2CC1C (stereo not drawn)	.	-1	i	5
COCCOC(=O)c1[nH]c2c(c1C)C(=O)CC(c1ccco1)C2 (stereo not drawn)	-0.72	66*	i	10
Cc1[nH]c(=S)[nH]c(=O)c1Cc1ccc(OCC(C)C)cc1	.	11	i	15*
CCn1c(SCC(=O)N/N=C/c2c[nH]c3ccccc23)nnc1-c1ccc(C)cc1	.	-3	i	4
CC(C)CCN1CCN(Cc2ccc(Oc3ncccn3)cc2)CC1CCO (stereo not drawn)	-0.53	1	+	3
COc1ccc2[nH]c(N=Nc3ccccc3C)c(O)c2c1	0.72	-6	i	2
O=C(/C=C/c1cccc(OCc2ccccc2)c1)c1cccnc1	-0.24	2	i	5
Cc1ccc(-c2nnc(-c3ccc(NC(=O)Cc4cccs4)cc3)o2)cc1	-0.85	-2	+	6
COc1cc(C2C3=C(CC(C)(C)CC3=O)OC3=C2C(=O)CC(C)(C)C3)cc([N+](=O)[O-])c1O	0.31	-1	i	2
COc1cccc(CN(Cc2cccnc2)S(=O)(=O)c2ccc(-n3cnnn3)c(C)c2)c1OC	-0.73	0	i	6
COc1ccc2c(C)cc(SCC(=O)N3CCOCC3)nc2c1	0.93	-4	i	3
Cc1ccccc1NCC(=O)N/N=C/c1c[nH]c2ccccc12	4*	2	i	4
Cn1c(=O)c2ncn(CC(=O)N=Nc3c(O)[nH]c4ccccc34)c2n(C)c1=O	-0.64	4	i	4
Brc1ccc(C2=CC(c3cccs3)n3ncnc3N2)cc1 (stereo not drawn)	-0.33	1	i	3
O=C(/C=C/c1cccs1)N1CCC2(CC1)Oc1ccc(Cl)cc1C(=O)C21CC(c2cccnc2)=NO1 (stereo not drawn)	-1	52*	.	.
Clc1ccc(C2=CSC3=NCCN23)cc1Cl	-0.24	-4	+	2
Cc1cc(/C=C2\SC(=S)NC2=O)c(C)n1-c1ccc(O)cc1	3.7*	0	.	.
Cn1cc(C(=O)Nc2ccc(Cl)cc2)c(C(F)(F)F)n1	-0.15	0	+	2
CCN1C(=O)/C(=C\c2cn(-c3ccccc3)nc2-c2cccnc2)SC1=S	1.1	0	+	1
O=[N+]([O-])c1ccc(Cl)cc1N1CCOCC1	.	-1	i	3
COc1cc(N=Nc2cccc(S(N)(=O)=O)c2)c2ccccc2c1N	5.9*	0	.	.
SMILES	Ins promoter up	bCat nuc transl	Autophagy mod	MT stabilize HCS
Cc1ccc(Cn2c(-n3nc(C)cc3C)nc3c2c(=O)[nH]c(=O)n3C)cc1	1.2	-2	i	4
Cc1cc(-c2ccccc2)n(-c2cc(N/N=C/c3ccccc3O)ncn2)n1	-1.3	128*	i	11
Cc1ccc2c(c1)nnn2C1CCN(S(=O)(=O)c2ccc(C(=O)N3CC(C)CC(C)C3)cc2)CC1 (stereo not drawn)	-2.7	1	i	20*
Cc1ccc2nc(SCC(=O)Nc3ccccc3N3CCOCC3)c(C#N)cc2c1	1.2	-6	+	46*
COc1ccccc1NC(=O)N(CCN1CCOCC1)Cc1cc2cc(C)cc(C)c2[nH]c1=O	0.13	-1	i	3
O=C(N/N=C/c1cccc(Oc2ccccc2)c1)c1cccc(Br)c1	0.07	0	i	2
CCOC(=O)c1[nH]c(C)c(C(=O)Nc2ccc(C)cc2C)c1C	0.13	8	.	16*
CC(/C=N/NC(=O)c1cc(-c2ccccc2)nc2ccccc12)=C\c1ccco1	-0.41	155*	i	7
CCN1CCC(NC(=O)Nc2cc(Cl)ccc2OC)CC1	0.95	-2	i	2
O=C1CN(c2nc(-c3ccccc3)c3cc(Cl)ccc3n2)c2ccccc2N1	0.57	0	+	2
Cc1nc2ccccn2c1-c1csc(Nc2cccc(O)c2)n1	-0.93	75*	i	16
O=C(Nc1ccc(Cl)cn1)c1cccc(F)c1	0.16	100*	i	39*
CCOC(=O)N1CCN(S(=O)(=O)c2ccc(F)c(C(=O)Nc3cccc(Cl)c3C)c2)CC1	0.02	-2	i	7
O=C1NC(c2ccc(Cl)cc2)Nc2ccccc21 (stereo not drawn)	-0.19	1	i	22*
C/C(=N\NC(=O)c1ccc(N/N=C(\C)c2ccc(O)cc2)cc1)c1ccc(O)cc1	-0.47	-1	.	.
COc1ccccc1-c1nnc2n1N=C(c1ccc(O)c(O)c1)CS2	-3	41	i	21*
CC1=CC(C)(C)N(S(=O)(=O)c2ccc(C)cc2)c2cc(C)ccc21	.	.	+	21*
CC1C/C(=C\c2cccnc2)C(=O)/C(=C/c2cccnc2)C1 (stereo not drawn)	-1.6	0	i	32*
NC(=S)N/N=C/c1ccccc1OCCSc1ccc(Cl)cc1	-1.8	2	i	3
Cn1cc(CN2CCC(C(=O)N3CCCCC3)CC2)c(-c2ccccc2F)n1	0.43	1	i	4
Cc1cc(C)n(C(=O)c2cc(F)c(F)cc2C)n1	0.49	2	i	2
Cc1ccc(NC(=O)/C=C/c2ccc(Cl)cc2)nc1	-1.8	7	i	21*
CNC(=O)CN(c1cc(OCCOC)c(Cl)cc1Cl)S(=O)(=O)c1ccc(OC)cc1	0.57	-2	i	16*
COc1ccc(CN2C=C3C(=O)C(C)(OC(=O)C4CCCC4)C(=O)C=C3C=C2c2ccsc2)cc1 (stereo not drawn)	0.31	50*	.	.
O=C(Cc1cccs1)N1CCN=C1SCc1ccccc1Cl	-0.61	-4	i	4
SMILES	Ins promoter up	bCat nuc transl	Autophagy mod	MT stabilize HCS
CCOC(=O)C1=C(c2ccccc2)O/C(=C(\C(=O)OC)C(F)(F)F)S1	.	5	i	2
OCCNCC(O)Cn1c2ccccc2c2ccccc21 (stereo not drawn)	0.95	4	+	6
CCN1C(=O)CSc2ccc(C(=O)NCc3ccccc3OC)cc21	3.1*	0	i	1
N#Cc1ccc(-c2ccco2)nc1SCC(=O)c1ccc(Cl)cc1	.	-3	+	4
CCOc1ccc(C(=O)C[n+]2ccccc2C)cc1	0.89	0	i	4
CCOC(=O)c1[nH]c(C)c(C(=O)Nc2ccc(F)cc2)c1C	-0.05	.	i	3
COCCNC(=O)c1cc(-c2ccccc2OC)on1	-0.75	3	.	31*
C=CCn1c(SCc2nc3sc(C(=O)O)c(C)c3c(=O)[nH]2)nnc1-c1ccccc1	0.47	-2	+	3
Cc1c(C(=O)O)cccc1-c1ccc(/C=C2/NC(=O)N(c3ccccc3)C2=O)o1	3.9*	-1	i	1
NCCCC[C@@H]1NC(=O)c2cc([N+](=O)[O-])cc(I)c2SC[C@@H](C(=O)NCC(N)=O)NC(=O)CNC1=O	1.2	4	i	3
